Assay results from different studies.
Target: 5'-AMP-activated protein kinase catalytic subunit alpha-1 (PRKAA1, Homo sapiens, UniProt Q13131)

SMILES | test | system | setting | measurement | value
Nc1ncnc2occ(-c3ccc(NC(=O)Nc4cc(C(F)(F)F)ccc4F)cc3)c12 | cell-free assay |  | 20 µM | remaining signal | 5.3%
Cc1ccc(C(=O)Nc2ccc(CN3CCN(C)CC3)c(C(F)(F)F)c2)cc1C#Cc1cnc2cccnn12 | enzyme activity |  | 23.5 nM | remaining activity | 73%
CN1CC(Oc2cnc(C#N)cc2-c2ccn3nc(NC(=O)C4CC4)cc3c2)C1 | enzyme activity, inhibitor |  | 1 µM | inhibition | 5%
O=C(Nc1cccnn1)N1CC(C/C=C/c2cncc(Oc3ccc(C(F)(F)F)cn3)n2)C1 | cell-free assay, competition with immobilised ligand |  | 1 µM | remaining binding | 100%
CC(C)(C)c1nc(-c2cccc(NS(=O)(=O)c3c(F)cccc3F)c2F)c(-c2ccnc(N)n2)s1 | enzyme activity, inhibitor, radiometric |  | 1 µM | remaining activity | 49%
CCCCNc1ncc2c(-c3ccc(F)cc3)nn(C[C@H]3CC[C@H](N)CC3)c2n1 | target engagement in cells, inhibitor, chemoproteomics |  | 20 mM | inhibition | 22.8%
CCc1ccccc1C(=O)Nc1n[nH]c2c(C)c(F)c(C3C(C#N)=C(C)N(C)C(C)=C3C#N)cc12 | cell-free assay, competition with immobilised ligand |  | 1 µM | remaining binding | 7.5%
C=CC(=O)Nc1cc(Nc2nccc(Nc3cc(Cl)c(F)cc3C(C)(C)O)n2)c(OC)cc1N1CC[C@@H](N(C)C)C1 | enzyme activity, inhibitor |  | 1 µM | inhibition | -6%
FC(F)(F)Oc1cccc(-c2cnc3ccc(-c4ccncc4)nn23)c1 | enzyme activity, inhibitor, radiometric |  | 1 µM | activity vs control | 81%
Cc1ncc([N+](=O)[O-])n1C(=NO)c1ccccc1C(F)(F)F | enzyme activity, inhibitor |  | 10 µM | inhibition | 7.33%
COc1cccc2c(NCc3ccccc3)nc(-n3c(N)nc4ccccc43)nc12 | target engagement in cells, inhibitor, chemoproteomics |  | 20 mM | inhibition | 8.3%
CC(C)(C)c1nc2c(s1)c1nc(N)ncc1c1ccc(NS(=O)(=O)c3c(F)cccc3F)c(F)c12 | enzyme activity, inhibitor, radiometric |  | 1 µM | remaining activity | 81%
Nc1cnc(N2CCc3cc(S(=O)(=O)Nc4c(F)cc(Cl)cc4F)cc(N4CCCC4=O)c32)nc1 | cell-free assay, competition with immobilised ligand |  | 1 µM | remaining binding | 100%
CCN1CCN(Cc2ccc(NC(=O)c3ccc(C)c(Oc4ccnc5[nH]ccc45)c3)cc2C(F)(F)F)CC1 | target engagement in cells, inhibitor, chemoproteomics | Huh-7 | 1 µM | inhibition | -32.8%
